ChEMBL document CHEMBL1132697, “Dual inhibition of phosphodiesterase 4 and matrix metalloproteinases by an (arylsulfonyl)hydroxamic acid template” (J Med Chem, 1999)

Assays:
[1] = target: 72 kDa type IV collagenase (Homo sapiens, UniProt P08253); experiment: Inhibition of matrix metalloprotease-2 (MMP-2), gelatinase-A
Procedure, shortened: (§1)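 Recombinant human enzymes (MMP-1, MMP-2, MMP-3) were used as the source for the inhibition measurements.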

[2] = target: Stromelysin-1 (Homo sapiens, UniProt P08254); experiment: Inhibition of matrix metalloprotease-3 (MMP-3), stromelysin-1; procedure, shortened: as §1
[3] = target: T1, Interstitial collagenase (Homo sapiens, UniProt P03956); experiment: Inhibition of matrix metalloprotease-1 (MMP-1), fibroblast collagenase.; procedure, shortened: as §1
T1 sequence (P03956 whole entry): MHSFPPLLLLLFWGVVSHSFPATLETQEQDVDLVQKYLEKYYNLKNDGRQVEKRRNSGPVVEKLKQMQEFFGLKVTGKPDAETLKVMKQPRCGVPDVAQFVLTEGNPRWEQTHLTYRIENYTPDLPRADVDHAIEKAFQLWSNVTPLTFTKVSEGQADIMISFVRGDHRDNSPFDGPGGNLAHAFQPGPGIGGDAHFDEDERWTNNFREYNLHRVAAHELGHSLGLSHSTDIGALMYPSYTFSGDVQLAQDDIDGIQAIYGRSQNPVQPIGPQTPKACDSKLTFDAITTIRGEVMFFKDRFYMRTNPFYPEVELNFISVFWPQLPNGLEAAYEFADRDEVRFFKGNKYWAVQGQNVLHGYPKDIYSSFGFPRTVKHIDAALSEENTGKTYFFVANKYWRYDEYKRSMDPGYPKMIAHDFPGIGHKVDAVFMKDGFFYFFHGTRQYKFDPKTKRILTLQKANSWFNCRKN

Sequence of Stromelysin-1 (P08254 whole entry): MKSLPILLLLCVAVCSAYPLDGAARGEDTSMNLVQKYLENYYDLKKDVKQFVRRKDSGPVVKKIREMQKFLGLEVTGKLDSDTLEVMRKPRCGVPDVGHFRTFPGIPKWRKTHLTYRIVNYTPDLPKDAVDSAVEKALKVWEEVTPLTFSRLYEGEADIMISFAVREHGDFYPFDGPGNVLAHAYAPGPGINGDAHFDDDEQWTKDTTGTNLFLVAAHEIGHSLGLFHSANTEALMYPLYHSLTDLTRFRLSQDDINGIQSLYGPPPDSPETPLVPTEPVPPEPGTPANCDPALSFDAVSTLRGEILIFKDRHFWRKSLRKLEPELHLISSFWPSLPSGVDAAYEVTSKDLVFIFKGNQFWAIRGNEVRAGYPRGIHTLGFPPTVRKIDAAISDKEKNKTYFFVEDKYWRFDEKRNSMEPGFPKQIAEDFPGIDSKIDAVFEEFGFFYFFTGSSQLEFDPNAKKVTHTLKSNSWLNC
Sequence of 72 kDa type IV collagenase (P08253 whole entry): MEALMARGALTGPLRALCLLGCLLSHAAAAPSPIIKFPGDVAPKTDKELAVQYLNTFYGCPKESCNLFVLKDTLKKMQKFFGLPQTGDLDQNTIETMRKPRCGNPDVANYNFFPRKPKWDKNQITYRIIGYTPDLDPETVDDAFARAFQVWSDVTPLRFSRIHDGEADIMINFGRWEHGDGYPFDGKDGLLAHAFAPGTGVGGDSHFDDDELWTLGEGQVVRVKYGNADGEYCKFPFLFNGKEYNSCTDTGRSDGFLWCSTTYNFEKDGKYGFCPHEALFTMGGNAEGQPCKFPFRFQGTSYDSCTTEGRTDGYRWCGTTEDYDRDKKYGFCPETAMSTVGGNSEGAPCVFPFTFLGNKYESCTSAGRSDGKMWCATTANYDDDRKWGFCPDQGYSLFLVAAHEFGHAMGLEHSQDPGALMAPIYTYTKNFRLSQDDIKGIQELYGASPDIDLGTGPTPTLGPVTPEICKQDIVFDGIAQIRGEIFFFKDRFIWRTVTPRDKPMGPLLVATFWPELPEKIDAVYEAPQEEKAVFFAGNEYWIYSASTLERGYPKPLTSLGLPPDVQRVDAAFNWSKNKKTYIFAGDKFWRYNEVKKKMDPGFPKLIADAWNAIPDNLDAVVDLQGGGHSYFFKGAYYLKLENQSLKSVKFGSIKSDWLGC

Compound	Ki [1] [nM]	Ki [2] [nM]	Ki [3] [nM]
COc1ccc(S(=O)(=O)C(CCCc2ccccc2)CC(=O)NO)cc1 (centres undefined)	50	600	2000
COc1ccc(S(=O)(=O)C(CCCCc2ccccc2)C(C)C(=O)NO)cc1 (centres undefined)	60	600	2000
COc1ccc(S(=O)(=O)C(CCc2ccccc2)CC(=O)NO)cc1 (centres undefined)	30	200	4000
COc1ccc(S(=O)(=O)[C@H](CCCCc2ccccc2)[C@@H](C)C(=O)NO)cc1	10	500	2000
COc1ccc(S(=O)(=O)C(CCCCc2ccccc2)CC(=O)NO)cc1 (centres undefined)	20	700	5000
COc1ccc(S(=O)(=O)C(CC(=O)NO)Cc2ccccc2)cc1 (centres undefined)	20	300	1000
COc1ccc(S(=O)(=O)C(C)(CCCCc2ccccc2)CC(=O)NO)cc1 (centres undefined)	50	1000	2000
COc1ccc(S(=O)(=O)C(CCCCc2ccccc2)CC(=O)NO)cc1OC (centres undefined)	> 10000	> 10000	> 10000
